The text below walks through data of ChEMBL document CHEMBL1250508, “Synthesis and cytotoxic potency of novel tris(1-alkylindol-3-yl)methylium salts: role of N-alkyl substituents” (Bioorg Med Chem, 2010).

Active and inactive are the calls of the source. The calls are words filed in the database; no cut-off is given here.

In data set [1] the test system is HCT-116. Description: Cytotoxicity against human HCT116 cells after 72 hrs by MTT assay. The class given is functional, cell-based. Particulars: HCT-116, 72 h. Summed up:
(§1)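 Tumour lines were grown in DMEM with 5% fetal calf serum, 2 mM L-glutamine, penicillin and streptomycin at 37 °C, 5% CO2, and used in log phase. 5×10^3 cells per well were exposed to serial concentrations (each in triplicate; 10 mM DMSO stocks diluted in water) or 0.1% DMSO for 72 h. MTT was added for 2 h, formazan dissolved in DMSO, and A540 read. IC50 was taken at 50% viability versus vehicle.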
In general terms: Formazan colour is commonly taken as a measure of viable cells.

The next data set has as its system K562. Description: Cytotoxicity against human K562 cells after 72 hrs by MTT assay. The class given is functional, cell-based. Particulars: K562, 72 h. The gist of the method:
as §1

Another data set relates to Jurkat. Put plainly: Cytotoxicity against human Jurkat cells after 72 hrs by MTT assay. The class given is functional, cell-based. Summed up:
as §1

The subject of the next data set is Mel-Kor. Description: Cytotoxicity against human Mel-Kor cells after 72 hrs by MTT assay. The class given is functional, cell-based. The gist of the method:
as §1

The subject of data set [2] is HCT-116. Put plainly: Induction of apoptosis in human HCT116 cells assessed as loss of DNA integrity at 1 uM after 24 to 48 hrs using Annexin V-FITC staining by flow cytometry. The class given is functional, cell-based. (A flow cytometer gives signals particle by particle.)
The test system of data set [3] is HCT-116. Put plainly: Induction of apoptosis in human HCT116 cells assessed as internucleosomal DNA fragmentation at 1 uM after 24 to 48 hrs by agarose gel by electrophoresis. The class given is functional, cell-based. Summed up:
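HCT116 cells were seeded at 5×10^4 per well overnight and treated with 1 µM for 24–48 h, with drug-free controls. Cells were lysed for 30 min on ice in 350 mM NaCl, 20 mM Tris-HCl pH 7.4, 2 mM MgCl2, 1 mM DTT and 0.5% NP-40. DNA was phenol-chloroform extracted, ethanol/sodium acetate precipitated, and run on a 1% agarose gel.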

In data set [4] the test system is HCT-116. Description: Induction of apoptosis in human HCT116 cells assessed as increase of hypodiploid nuclei at sub-G1 phase at 1 uM after 24 to 48 hrs […] by flow cytometry. The class given is functional, cell-based. The gist of the method: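 HCT116 cells were seeded at 5×10^4 per well overnight, then exposed to 1 µM for 24–48 h at 37 °C with drug-free controls. Cells were washed in cold saline and lysed in 0.1% sodium citrate, 0.3% NP-40, 50 µg/ml RNase A and 10 µg/ml propidium iodide. Flow cytometry on FL2 gave the percentage of hypodiploid (sub-G1) nuclei.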

In the next data set the test system is PBL. Description: Cytotoxicity against human PBL cells after 72 hrs by MTT assay. The class given is cell-based. The gist of the method: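 Lymphocytes were freshly isolated from peripheral blood of four healthy donors and pooled. 5×10^3 cells per well were treated with increasing concentrations in triplicate (DMSO stocks diluted in water) or 0.1% DMSO vehicle for 72 h. MTT was added for 2 h, then formazan dissolved in DMSO and read at 540 nm. IC50 was the concentration giving 50% viability relative to vehicle.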

A further data set has as its system MCF7. Description: Cytotoxicity against human MCF7 cells after 72 hrs by MTT assay. The class given is functional, cell-based. The gist of the method:
as §1

In data set [5] the test system is HCT-116. Put plainly: Induction of apoptosis in p53 deficient human HCT116 cells at 1 uM after 24 to 48 hrs using Annexin V-FITC staining by flow cytometry. The class given is functional, cell-based.
The subject of a further data set is SK-OV-3. Description: Cytotoxicity against human SKOV3 cells after 72 hrs by MTT assay. The class given is functional, cell-based. Summed up:
as §1

A further data set deals with Fem-X. Put plainly: Cytotoxicity against human Fem-X cells after 72 hrs by MTT assay. The class given is functional, cell-based. The gist of the method:
as §1

The subject of a further data set is SK-BR-3. Description: Cytotoxicity against human SK-BR-3 cells after 72 hrs by MTT assay. The class given is functional, cell-based. Summed up:
as §1

Data set [6] relates to HCT-116. Description: Induction of apoptosis in human HCT116 cells assessed as programmed cell death at 1 uM after 24 to 48 hrs using Annexin V-FITC staining by flow cytometry. The class given is functional, cell-based. Summed up: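 HCT116 cells were plated at 5×10^4 per well overnight, given 1 µM for 24–48 h at 37 °C, 5% CO2 (controls without drug), washed with cold saline and harvested. One aliquot was stained with Annexin V-FITC per the manufacturer and analysed by flow cytometry.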

In general, IC50 refers to the concentration at which inhibition is half-maximal. Read a high IC50 as weaker potency in that assay.

As for `CCCCCCCCCCn1cc([C+](c2cn(CCCCCCCCCC)c3ccccc23)c2cn(CCCCCCCCCC)c3ccccc23)c2ccccc21`, the values for the IC50 with HCT-116 [1] and in the data set with K562 were 16400 nM and 12400 nM, respectively.
In the same order, the values of `CCn1cc([C+](c2cn(CC)c3ccccc23)c2cn(CC)c3ccccc23)c2ccccc21` are 1300 nM and 200 nM.
In the case of `CCCn1cc([C+](c2cn(CCC)c3ccccc23)c2cn(CCC)c3ccccc23)c2ccccc21`, the 50% inhibitory concentration (IC50) in the data set with HCT-116 [1] turned out to be 1000 nM; with K562, 200 nM.
Regarding `CCCCCn1cc([C+](c2cn(CCCCC)c3ccccc23)c2cn(CCCCC)c3ccccc23)c2ccccc21`, the result with Jurkat, in the data set with Mel-Kor, in the data set on HCT-116 [2], in the data set on HCT-116 [3], with HCT-116 [4] and in the data set with MCF7 was Active. The result with HCT-116 [5], in the data set on SK-OV-3, with Fem-X, in the data set on SK-BR-3 and in the data set on HCT-116 [6] was Active. In addition, the Activity entry with PBL is “Non-toxic”. For the same compound, the results for the half-inhibitory concentration (IC50) in the data set with HCT-116 [1] and with K562 were 150 nM and 50 nM, respectively.
As for `Cn1cc([C+](c2cn(C)c3ccccc23)c2cn(C)c3ccccc23)c2ccccc21`, the IC50 in the data set on HCT-116 [1] and with K562 was 3200 nM each time.
On to `c1ccc(Cn2cc([C+](c3cn(Cc4ccccc4)c4ccccc34)c3cn(Cc4ccccc4)c4ccccc34)c3ccccc32)cc1`, for which the half-maximal inhibitory concentration (IC50) with HCT-116 [1] is 15000 nM; with K562, 9300 nM.
For `c1ccc2c([C+](c3c[nH]c4ccccc34)c3c[nH]c4ccccc34)c[nH]c2c1`, in that order: 2300 nM and 1600 nM.
Turning to `CCCCCCn1cc([C+](c2cn(CCCCCC)c3ccccc23)c2cn(CCCCCC)c3ccccc23)c2ccccc21`, the IC50 in the data set with HCT-116 [1] worked out at 300 nM; in the data set with K562, 74 nM.
As for `CCCCn1cc([C+](c2cn(CCCC)c3ccccc23)c2cn(CCCC)c3ccccc23)c2ccccc21`, the results for the IC50 in the data set on HCT-116 [1] and in the data set on K562 were 300 nM and 90 nM, respectively.
